Assay results reported in ChEMBL document CHEMBL1123566, “Synthesis and cardiac electrophysiological activity of 2- and 3-[(substituted phenyl)alkyl]quinuclidines. Structure-activity relationships” (1987).
“And” between values parts separate entries of the source, which are not always exact repeats. Equal entries are not always repeated.

Experiments:
Canis familiaris [1] = organism: Canis familiaris; experiment: In vitro electrophysiological evaluation in canine cardiac Purkinje fibres reported as percent change Vmax at 10 uM at concentration range of 0.1-100 uM; assay type: functional; details: Canis lupus familiaris, Purkinje fiber
Procedure, shortened: (§1)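 Canine cardiac Purkinje fibers, intracellular recording, paced at a basic cycle length of 1 s. APD95 and Vmax are recorded together across cumulative concentrations. Compound is a 10 mM aqueous stock diluted into Tyrode's solution. Each fiber is used once as its own control. Readouts are percent change from control at 10 μM, and the maximum change with the concentration where it occurred.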

Canis familiaris [2] = experiment: Mean arterial blood pressure was determined by intraduodenal administration of two dosages of 10 mg/kg (low dose) of compound in anesthetized dogs. Value was reported for experiment 1; assay type: functional, Canis lupus familiaris
Procedure, shortened: (§2)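 Anesthetized dogs, usually given two intraduodenal doses, with the second dose cumulative (low/high). Left ventricular FRP and CT were determined at 15, 30 and 45 min after dosing. HR and BP were measured during nonpacing intervals. Values are % change from control at low/high dose, for individual animals. The vehicle-stability set used 5% dextrose in water/tragacanth (n = 8).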

Canis familiaris [3] = organism: Canis familiaris; experiment: In vitro electrophysiological evaluation in canine cardiac ventricular muscle reported as % change for the functional refractory period (FRP) at 10 uM at concentration range of 0.1-100 uM; design: species or system Canis lupus familiaris, Muscle tissue
Procedure, shortened: (§3)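 Canine right ventricle and papillary muscle strips in oxygenated Tyrode's solution, fitted with stimulating and recording electrodes. The extra-stimulus conduction-interval method was adapted for in vitro use. FRP and CT were read from a conduction-interval curve before and after various compound concentrations, and expressed as percent change from control. Compounds were taken from 10 mM deionized-water stock into Tyrode's. Each strip was used once as its own control.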

Canis familiaris [4] = experiment: Heart rate was determined by intraduodenal administration of two dosages of 30 mg/kg (high dose)of compound in anesthetized dogs. Value was reported for experiment 1; assay type: functional, Canis lupus familiaris
Procedure, shortened: (§4)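 Anesthetized dogs given the compound intraduodenally, generally as two doses with the second a cumulative total (low/high). FRP and CT measured at 15, 30 and 45 min after dosing. HR and BP taken during nonpacing intervals. Values are percent change from control per animal. Activity criterion is FRP or CT prolonged ≥12%. Vehicle: 5% dextrose in water/tragacanth.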

Canis familiaris [5] = experiment: Left ventricular refractory period was determined by intraduodenal administration of two dosages of 10 mg/kg (low dose) of compound in anesthetized dogs. Value was reported for experiment 1; assay type: functional, Canis lupus familiaris, Cardiac ventricle; procedure, shortened: as §2
Canis familiaris [6] = organism: Canis familiaris; experiment: (§5) In vitro electrophysiological evaluation in canine cardiac occurred is 100 uM.; assay type: functional; details: Canis lupus familiaris; Heart
Canis familiaris [7] = organism: Canis familiaris; experiment: In vitro electrophysiological activity in canine cardiac occurred is 50 uM.; assay type: functional, Canis lupus familiaris, Heart
Canis familiaris [8] = experiment: Conduction time was determined by intraduodenal administration of two dosages of 10 mg/kg (low dose) of compound in anesthetized dogs. Value was reported for experiment 2; assay type: functional, Canis lupus familiaris
Procedure, shortened: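 Anesthetized dogs; compound given intraduodenally, generally as two doses, the second a cumulative (high) dose. LV functional refractory period and conduction time measured 15, 30 and 45 min after dosing; heart rate and blood pressure measured during nonpacing intervals. Values are % change from control, given per individual animal. Active if FRP or CT prolonged by ≥12%.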

Canis familiaris [9] = organism: Canis familiaris; experiment: In vitro electrophysiological evaluation in canine cardiac Purkinje fibres reported as percent change Vmax at 10 uM at concentration range of 0.1-30 uM; assay type: functional; details: Canis lupus familiaris, Purkinje fiber
Procedure, shortened: (§6)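 Canine cardiac Purkinje fibres, intracellular microelectrode recording, paced at a basic cycle length of 1 s. APD95 and Vmax read simultaneously. Compound: 10 mM stock in deionized water, diluted into Tyrode's solution, tested over the stated concentration range. Each fibre used once as its own control. Result is % change from control, given at 10 µM or as the maximum with its concentration. M = <10% decrease or an increase in Vmax.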

Canis familiaris [10] = experiment: Left ventricular refractory period was determined by intraduodenal administration of two dosages of 30 mg/kg (high dose)of compound in anesthetized dogs. Value was reported for experiment 2; assay type: functional, Canis lupus familiaris, Cardiac ventricle; procedure, shortened: as §2
Canis familiaris [11] = experiment: Left ventricular refractory period was determined by intraduodenal administration of two dosages of 10 mg/kg (low dose) of compound in anesthetized dogs. Value was reported for experiment 2; assay type: functional, Canis lupus familiaris, Cardiac ventricle; procedure, shortened: as §2
Canis familiaris [12] = organism: Canis familiaris; experiment: In vitro electrophysiological evaluation in canine cardiac occurred is 30 uM.; assay type: functional; details: Canis lupus familiaris; Heart
Canis familiaris [13] = experiment: Heart rate was determined by intraduodenal administration of two dosages of 30 mg/kg (high dose) of compound in anesthetized dogs. Value was reported for experiment 2; assay type: functional, Canis lupus familiaris; procedure, shortened: as §4
Canis familiaris [14] = experiment: Mean arterial blood pressure was determined by intraduodenal administration of two dosages of 10 mg/kg (low dose) of compound in anesthetized dogs. Value was reported for experiment 2; assay type: functional, Canis lupus familiaris; procedure, shortened: as §2
Canis familiaris [15] = organism: Canis familiaris; experiment: as §5; assay type: functional, organism-based; details: Canis lupus familiaris; Heart
Canis familiaris [16] = experiment: Conduction time was determined by intraduodenal administration of two dosages of 10 mg/kg (low dose) of compound in anesthetized dogs. Value was reported for experiment 1; assay type: functional, Canis lupus familiaris; procedure, shortened: as §4
Canis familiaris [17] = experiment: Left ventricular refractory period was determined by intraduodenal administration of two dosages(high dose) of 30 mg/kg of compound in anesthetized dogs. Value was reported for experiment 1; assay type: functional, Canis lupus familiaris, Cardiac ventricle; procedure, shortened: as §2
Canis familiaris [18] = experiment: Mean arterial blood pressure was determined by intraduodenal administration of two dosages of 30 mg/kg(high dose) of compound in anesthetized dogs. Value was reported for experiment 2; assay type: functional, Canis lupus familiaris; procedure, shortened: as §2
Canis familiaris [19] = organism: Canis familiaris; experiment: In vitro electrophysiological evaluation in canine cardiac Purkinje fibres reported as % change for action potential duration at 10 uM at 5-50 uM concentration range; assay type: functional, Canis lupus familiaris, Purkinje fiber; procedure, shortened: as §1
Canis familiaris [20] = organism: Canis familiaris; experiment: In vitro electrophysiological evaluation in canine cardiac ventricular muscle reported as % change for conduction time(CT) at 10 uM at 0.1-100 uM concentration range; assay type: functional, Canis lupus familiaris, Muscle tissue
Procedure, shortened: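 Canine right ventricular/papillary muscle strips in oxygenated Tyrode's, extracellular extra-stimulus conduction-interval method. FRP and CT are read from conduction-interval curves before and during rising concentrations. Compound is a 10 mM aqueous stock diluted into Tyrode's. Each strip is used once as its own control. Readouts are percent change from control at 10 μM, plus the maximum change with its concentration.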

Canis familiaris [21] = organism: Canis familiaris; experiment: In vitro electrophysiological evaluation in canine cardiac Purkinje fibres reported as % change for action potential duration at 10 uM at 0.1-30 uM concentration range; assay type: functional, Canis lupus familiaris, Purkinje fiber; procedure, shortened: as §6
Canis familiaris [22] = organism: Canis familiaris; experiment: In vitro electrophysiological activity in canine cardiac occurred is 100 uM.; assay type: functional, Canis lupus familiaris, Heart
Canis familiaris [23] = organism: Canis familiaris; experiment: In vitro electrophysiological evaluation in canine cardiac Purkinje fibres reported as percent change Vmax at 10 uM at concentration range of 5-50 uM; assay type: functional; details: Canis lupus familiaris, Purkinje fiber; procedure, shortened: as §1
Canis familiaris [24] = experiment: Conduction time was determined by intraduodenal administration of two dosages of 30 mg/kg (high dose)of compound in anesthetized dogs. Value was reported for experiment 1; assay type: functional, Canis lupus familiaris; procedure, shortened: as §4
Canis familiaris [25] = organism: Canis familiaris; experiment: In vitro electrophysiological evaluation in canine cardiac ventricular muscle reported as maximum % change for functional refractory period (FRP) at 0.1-100 uM concentration range; concentration at which it occurred is 100 uM.; design: species or system Canis lupus familiaris, Muscle tissue; procedure, shortened: as §3
Canis familiaris [26] = organism: Canis familiaris; experiment: In vitro electrophysiological evaluation in canine cardiac ventricular muscle reported as maximum % change for functional refractory period (FRP) at 0.1-100 uM concentration range; concentration at which it occurred is 10 uM.; design: species or system Canis lupus familiaris, Muscle tissue; procedure, shortened: as §3
Canis familiaris [27] = experiment: Mean arterial blood pressure was determined by intraduodenal administration of two dosages of 30 mg/kg (high dose)of compound in anesthetized dogs. Value was reported for experiment 1; assay type: functional, Canis lupus familiaris; procedure, shortened: as §2
Canis familiaris [28] = experiment: Heart rate was determined by intraduodenal administration of two dosages of 10 mg/kg (low dose) of compound in anesthetized dogs. Value was reported for experiment 1; assay type: functional, Canis lupus familiaris; procedure, shortened: as §4
Canis familiaris [29] = organism: Canis familiaris; experiment: In vitro electrophysiological evaluation in canine cardiac Purkinje fibres reported as % change for action potential duration at a concentration of 10 uM; assay type: functional, Canis lupus familiaris, Purkinje fiber; procedure, shortened: as §6
Canis familiaris [30] = experiment: Heart rate was determined by intraduodenal administration of two dosages of 10 mg/kg (low dose) of compound in anesthetized dogs. Value was reported for experiment 2; assay type: functional, Canis lupus familiaris; procedure, shortened: as §4
Canis familiaris [31] = experiment: Conduction time was determined by intraduodenal administration of two dosages of 30 mg/kg (high dose) of compound in anesthetized dogs. Value was reported for experiment 2; assay type: functional, Canis lupus familiaris; procedure, shortened: as §4
Canis familiaris [32] = organism: Canis familiaris; experiment: In vitro electrophysiological activity in canine cardiac occurred is 30 uM.; assay type: functional, Canis lupus familiaris, Heart

**Q.** With C=C[C@H]1CN2CC[C@H]1C[C@@H]2[C@@H](O)c1ccnc2ccc(OC)cc12 [QUINIDINE] as the molecule, how does the Vmax (Canis familiaris [1]) read?
**A.** The Vmax was -10%.

**Q.** And the Mean blood pressure (Canis familiaris [2])?
**A.** The Mean blood pressure was 2%.

**Q.** And the FRP (Canis familiaris [3])?
**A.** Its FRP is 21% [middle of 4 runs].

**Q.** What about the HR (Canis familiaris [4]) of the same molecule?
**A.** Its HR is -42%.

**Q.** And the “LV FRP” value (Canis familiaris [5])?
**A.** Its value is 13%.

**Q.** And the Vmax (Canis familiaris [6])?
**A.** Its Vmax is -40%.

**Q.** What about the APD95 (Canis familiaris [7]) of the same molecule?
**A.** The APD95 was -19%.

**Q.** And the CT (Canis familiaris [8])?
**A.** The CT was 10%.

**Q.** And the Vmax (Canis familiaris [9])?
**A.** Its Vmax is < 10%.

**Q.** What about the “LV FRP” value (Canis familiaris [10]) of the same molecule?
**A.** Its value is 28%.

**Q.** And the “LV FRP” value (Canis familiaris [11])?
**A.** Its value is 16%.

**Q.** And the Vmax (Canis familiaris [12])?
**A.** Its Vmax is -19%.

**Q.** And the HR (Canis familiaris [13])?
**A.** Its HR is -39%.

**Q.** And the Mean blood pressure (Canis familiaris [14])?
**A.** The Mean blood pressure was -7%.

**Q.** What about the Vmax (Canis familiaris [15]) of the same molecule?
**A.** The Vmax was -53%.

**Q.** And the CT (Canis familiaris [16])?
**A.** Its CT is 7%.

**Q.** What about the “LV FRP” value (Canis familiaris [17]) of the same molecule?
**A.** Its value is 20%.

**Q.** What about the Mean blood pressure (Canis familiaris [18]) of the same molecule?
**A.** The Mean blood pressure was 15%.

**Q.** And the APD95 (Canis familiaris [19])?
**A.** Its APD95 is -9%.

**Q.** What about the CT (Canis familiaris [20]) of the same molecule?
**A.** Its CT is 17% and 11% and <10%.

**Q.** What about the APD95 (Canis familiaris [21]) of the same molecule?
**A.** Its APD95 is -21%.

**Q.** And the APD95 (Canis familiaris [22])?
**A.** The APD95 was -24%.

**Q.** What about the Vmax (Canis familiaris [23]) of the same molecule?
**A.** Its Vmax is -11%.

**Q.** And the CT (Canis familiaris [24])?
**A.** Its CT is 51%.

**Q.** What about the FRP (Canis familiaris [25]) of the same molecule?
**A.** The FRP was 27% and 24% and 46%.

**Q.** What about the FRP (Canis familiaris [26]) of the same molecule?
**A.** Its FRP is 22%.

**Q.** And the Mean blood pressure (Canis familiaris [27])?
**A.** The Mean blood pressure was -4%.

**Q.** And the HR (Canis familiaris [28])?
**A.** Its HR is -22%.

**Q.** What about the APD95 (Canis familiaris [29]) of the same molecule?
**A.** The APD95 was -9%.

**Q.** What about the HR (Canis familiaris [30]) of the same molecule?
**A.** The HR was -18%.

**Q.** What about the CT (Canis familiaris [31]) of the same molecule?
**A.** The CT was 38%.

**Q.** And the APD95 (Canis familiaris [32])?
**A.** Its APD95 is -39%.
